Consider eleven molecules from ChEMBL document CHEMBL1142101, “Cytotoxic diterpenoids from the bark of Pseudolarix kaempferi and their structure-activity relationships” (J Nat Prod, 2007).

Series [1] can be described thus: Cytotoxicity against human Bel7402 cells after 48 hrs by MTT assay. Type of series: cell-based, Bel-7402. The following applies: for Activity: human, bel-7402, 48 h. A digest of the protocol: (§1)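 Cells seeded in 96-well plates and exposed to serial dilutions of test compound spanning 10-2 to 102 µM. Incubated 48 h at 37 °C in humidified air with 5% CO2. Growth inhibition read by MTT. IC50 taken as the concentration (µM) giving 50% inhibition of cell growth.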

Series [2] in a line: Cytotoxicity against human BGC823 cells after 48 hrs by MTT assay. The following applies: for Activity: human, bgc-823, 48 h; for IC50: Homo sapiens, BGC-823, 48 h. Type of series: cell-based, BGC-823. An outline of the steps: as §1
In another series the test system is HL-60. Nature of the series: Cytotoxicity against human HL60 cells after 48 hrs by MTT assay. The series is classed as cell-based. The following applies: for Activity: human, hl-60, 48 h; for IC50: Homo sapiens, HL-60, 48 h. An outline of the steps: as §1
[3] abbreviates: Homo sapiens, Bel-7402, 48 h, read-out: IC50.

`COC(=O)C1=CC[C@@]23CC[C@@H]([C@@](C)(/C=C/C=C(\C)C(=O)OCC(O)CO)OC2=O)[C@@]3(O)CC1` (stereo partly drawn): the Activity entry (in series [1]; in series [2]; with HL-60) was “Not Active” throughout.

`CC1=CC[C@@]23CC[C@@H]([C@@](C)(/C=C/C=C(\C)C(=O)OCC(O)CO)OC2=O)[C@@]3(O)CC1` (stereo partly drawn): the Activity entry (in series [1]; in series [2]; with HL-60) was “Not Active” throughout.

Consider `CC1=CC[C@@]23CC[C@@H]([C@@](C)(/C=C/C=C(\C)C(=O)O[C@@H]4O[C@H](CO)[C@@H](O)[C@H](O)[C@H]4O)OC2=O)[C@@]3(O)CC1`, for which the IC50 result in series [1] (bel-7402) is reported as “Not Active”. For the same molecule, the Activity entry (in series [2]; with HL-60) was “Not Active” in each case.

For `CC1=CC[C@@]23CC[C@@H]([C@@](C)(/C=C/C=C(\C)C(=O)O)OC2=O)[C@@]3(O)CC1` [DEACETYLPSEUDOLARIC ACID A], the Activity result (in series [1]; in series [2]; in the series with HL-60) was “Not Active” in each case.

With `O=c1[nH]cc(F)c(=O)[nH]1` [FLUOROURACIL], the IC50 in series [1] (setting [3]) was 23.2 µM; in series [2], 31.2 µM; in the series with HL-60, 0.16 µM.

For the molecule `CC(=O)O[C@]12CCC(C)=CC[C@]13CC[C@H]2[C@@](C)(/C=C/C=C(\C)C(=O)O)OC3=O` [PSEUDOLARIC ACID A], the IC50 in series [1] (setting [3]) was over 100 µM; in series [2] it was over 100 µM; in the series with HL-60, 1.51 µM.

Take `COC(=O)C1=CC[C@@]23CC[C@@H]([C@@](C)(/C=C/C=C(\C)C(=O)O)OC2=O)[C@@]3(OC(C)=O)CC1` [PSEUDOLARIC ACID B]: the results for the IC50 (in series [1] (setting [3]); in series [2]; with HL-60) were over 100 µM, over 100 µM and 0.59 µM, respectively.

Consider `CC(=O)O[C@]12CCC(C(=O)O)=CC[C@]13CC[C@H]2[C@@](C)(/C=C/C=C(\C)C(=O)O)OC3=O` [PSEUDOLARIC ACID C2], for which the Activity entry (in series [1]; with HL-60) was “Not Active” each time. In series [2], this molecule had an IC50 of over 100 µM.

For `COC(=O)C1=CC[C@@]23CC[C@@H]([C@@](C)(/C=C/C=C(\C)C(=O)O)OC2=O)[C@@]3(O)CC1` [PSEUDOLARIC ACID C], the IC50 entry in series [1] (bel-7402) is reported as “Not Active”. Moreover, the Activity result (in series [2]; in the series on HL-60) was “Not Active” each time.

As to `CC(=O)O[C@]12CC=C(C)C(=O)C[C@]13CC[C@H]2[C@@](C)(/C=C/C=C(\C)C(=O)O)OC3=O` [PSEUDOLARIC ACID F], the IC50 was over 100 µM in series [1] (setting [3]) and 55.4 µM in the series on HL-60. Further, in series [2], the Activity entry is reported as “Not Active”.

Regarding `CC(=O)O[C@]12CC=C(C)[C@H](O)C[C@]13CC[C@H]2[C@@](C)(/C=C/C=C(\C)C(=O)O)OC3=O` [PSEUDOLARIC ACID G], the IC50 in series [1] (setting [3]) is over 100 µM; in series [2], over 100 µM; in the series with HL-60, 11 µM.
